Results on four compounds are retold here after ChEMBL document CHEMBL4765328 (Eur J Med Chem, 2020).

For the first assay, the species on record is Bos taurus. The experiment in a line: Inhibition of [3H]colchicine binding to bovine brain tubulin at 5 uM relative to control. Put shortly:
(§1)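 [3H]colchicine binding to purified tubulin, with tubulin at 0.5 µM and colchicine at 5 µM. Compounds tested at 5 and 0.5 µM. CA-4 was run in contemporaneous experiments for comparison.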
Take `COc1ccc2c(C(=O)c3cc(OC)c(OC)c(OC)c3)c(N)oc2c1`: the inhibition amounted to 99%.

Compound `COc1ccc(/C=C\c2cc(OC)c(OC)c(OC)c2)cc1O` [COMBRETASTATIN A4] yielded an inhibition of 97%.

On to `COc1cc(C(=O)c2c(N)oc3c(O)c(OC)ccc23)cc(OC)c1OC`, for which the inhibition came to 99%.

System in the next assay: not listed separately
The experiment in a line: Inhibition of bovine brain tubulin polymerisation preincubated with compound followed by GTP addition and measured after 20 mins by turbidimetry based spectrophotometric method. Type of assay: tissue-based, Bos taurus. Put shortly: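 Bovine brain tubulin (10 µM) in glutamate buffer, preincubated with varying compound concentrations at 30 °C, then cooled to 0 °C. GTP added to 0.4 mM final, then warmed to 30 °C in a recording spectrophotometer. Assembly followed by turbidity at 350 nm.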
With `COc1ccc2c(C(=O)c3cc(OC)c(OC)c(OC)c3)c(N)oc2c1`, the IC50 turned out to be 480 nM.

As for `COc1cc(C(=O)c2c(N)oc3c(O)c(OC)ccc23)cc(OC)c1OC`, the IC50 amounted to 590 nM.

The next assay deals with HT-29. The experiment in a line: Antiproliferative activity against human HT-29 cells assessed as inhibition of cell growth. Type of assay: functional, cell-based. Put shortly: (§2)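 Growth inhibition of cancer cell lines read from dose-response curves; IC50 as mean ± SEM of at least three independent experiments.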
`CCOc1cccc2c(C(=O)c3cc(OC)c(OC)c(OC)c3)c(N)oc12`: the IC50 was 910 nM.

Consider `COc1ccc2c(C(=O)c3cc(OC)c(OC)c(OC)c3)c(N)oc2c1`, for which the half-inhibitory concentration (IC50) was 5.6 nM.

Take `COc1cc(C(=O)c2c(N)oc3c(O)c(OC)ccc23)cc(OC)c1OC`: the IC50 is 424 nM.

For the next assay, the system named is Daoy. The experiment in a line: Antiproliferative activity against human Daoy cells assessed as inhibition of cell growth. Type of assay: functional, cell-based. Put shortly: (§3)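 Compounds from 10 mM DMSO stocks; final DMSO ≤0.25%. Growth inhibition of cancer cell lines read from dose-response curves; IC50 as mean ± SEM of at least three independent experiments.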
Consider `CCOc1cccc2c(C(=O)c3cc(OC)c(OC)c(OC)c3)c(N)oc12`, for which the IC50 amounted to 1670 nM.

`COc1ccc2c(C(=O)c3cc(OC)c(OC)c(OC)c3)c(N)oc2c1`: the IC50 amounted to 0.3 nM.

For the compound `COc1ccc(/C=C\c2cc(OC)c(OC)c(OC)c2)cc1O` [COMBRETASTATIN A4], the IC50 stood at 12.3 nM.

Consider `COc1cc(C(=O)c2c(N)oc3c(O)c(OC)ccc23)cc(OC)c1OC`, for which the IC50 turned out to be 0.32 nM.

The test system of another assay is HL-60. The experiment in a line: Antiproliferative activity against human HL-60 cells assessed as inhibition of cell growth. Type of assay: functional, cell-based. Put shortly:
as §2
Take `CCOc1cccc2c(C(=O)c3cc(OC)c(OC)c(OC)c3)c(N)oc12`: the IC50 worked out at 428 nM.

In the case of `COc1ccc2c(C(=O)c3cc(OC)c(OC)c(OC)c3)c(N)oc2c1`, the IC50 was 3 nM.

Turning to `COc1cc(C(=O)c2c(N)oc3c(O)c(OC)ccc23)cc(OC)c1OC`, the IC50 was determined as 2.8 nM.

Another assay has as its system Jurkat. The experiment in a line: Antiproliferative activity against human Jurkat cells assessed as inhibition of cell growth. The class given is functional, cell-based. Put shortly: as §3
As to `CCOc1cccc2c(C(=O)c3cc(OC)c(OC)c(OC)c3)c(N)oc12`, the half-inhibitory concentration (IC50) worked out at 390 nM.

`COc1ccc2c(C(=O)c3cc(OC)c(OC)c(OC)c3)c(N)oc2c1`: the IC50 amounted to 2.7 nM.

Turning to `COc1ccc(/C=C\c2cc(OC)c(OC)c(OC)c2)cc1O` [COMBRETASTATIN A4], the IC50 came to 0.8 nM.

As for `COc1cc(C(=O)c2c(N)oc3c(O)c(OC)ccc23)cc(OC)c1OC`, the 50% inhibitory concentration (IC50) was 0.34 nM.

For a further assay, the system named is SEM cells. The experiment in a line: Antiproliferative activity against human SEM cells assessed as inhibition of cell growth. The class given is functional, cell-based. Put shortly:
as §3
On to `CCOc1cccc2c(C(=O)c3cc(OC)c(OC)c(OC)c3)c(N)oc12`, for which the IC50 came out at 385 nM.

As for `COc1ccc2c(C(=O)c3cc(OC)c(OC)c(OC)c3)c(N)oc2c1`, the IC50 worked out at 4.1 nM.

On to `COc1cc(C(=O)c2c(N)oc3c(O)c(OC)ccc23)cc(OC)c1OC`, for which the IC50 came out at 259 nM.

The species named for a further assay is Bos taurus. The experiment in a line: Inhibition of [3H]colchicine binding to bovine brain tubulin at 0.5 uM relative to control. Type of assay: tissue-based. Put shortly:
as §1
In turn, `COc1ccc2c(C(=O)c3cc(OC)c(OC)c(OC)c3)c(N)oc2c1` returned an inhibition of 79%.

`COc1ccc(/C=C\c2cc(OC)c(OC)c(OC)c2)cc1O` [COMBRETASTATIN A4] gave an inhibition of 82%.

`COc1cc(C(=O)c2c(N)oc3c(O)c(OC)ccc23)cc(OC)c1OC` showed an inhibition of 87%.

Another assay concerns HeLa. The experiment in a line: Antiproliferative activity against human HeLa cells assessed as inhibition of cell growth. The class given is functional, cell-based. Put shortly:
as §2
As for `CCOc1cccc2c(C(=O)c3cc(OC)c(OC)c(OC)c3)c(N)oc12`, the IC50 turned out to be 1250 nM.

Consider `COc1ccc2c(C(=O)c3cc(OC)c(OC)c(OC)c3)c(N)oc2c1`, for which the IC50 was determined as 2.9 nM.

Turning to `COc1cc(C(=O)c2c(N)oc3c(O)c(OC)ccc23)cc(OC)c1OC`, the IC50 is 15.3 nM.

Usually inhibition stands for the share of the control response that was lost under treatment. The term IC50 denotes the concentration that inhibits the measured activity by half.
